ChEMBL document CHEMBL1240328, “Selective compounds define Hsp90 as a major inhibitor of apoptosis in small-cell lung cancer” (Nat Chem Biol, 2007)
The source made the active and inactive calls.

What was measured:
[1] = biological target: Heat shock protein HSP 90-beta (Homo sapiens) (UniProt P08238); assay: Binding affinity to HSP90 in human NCI-H526 cells after 24 hrs by fluorescence polarization assay; format: cell-based
[2] = biological target: Heat shock protein HSP 90-beta (Homo sapiens) (UniProt P08238); assay: Binding affinity to HSP90 in human NCI-N417 cells after 24 hrs by fluorescence polarization assay; format: cell-based; conditions: NCI-H417
[3] = biological target: Heat shock protein HSP 90-beta (Homo sapiens) (UniProt P08238); assay: Binding affinity to HSP90 in human NCI-H146 cells after 24 hrs by fluorescence polarization assay; format: cell-based
[4] = biological target: Heat shock protein HSP 90-beta (Homo sapiens) (UniProt P08238); assay: Binding affinity to HSP90 in human NCI-H187 cells after 24 hrs by fluorescence polarization assay
[5] = biological target: Heat shock protein HSP 90-beta (Homo sapiens) (UniProt P08238); assay: Binding affinity to HSP90 in human NCI-H209 cells after 24 hrs by fluorescence polarization assay; format: cell-based
[6] = biological target: Heat shock protein HSP 90-beta (Homo sapiens) (UniProt P08238); assay: Binding affinity to HSP90 in human NCI-H510 cells after 24 hrs by fluorescence polarization assay; format: cell-based
[7] = biological target: Heat shock protein HSP 90-beta (Homo sapiens) (UniProt P08238); assay: Binding affinity to HSP90 in human NCI-H69 cells after 24 hrs by fluorescence polarization assay
[8] = biological target: Heat shock protein HSP 90-beta (Homo sapiens) (UniProt P08238); assay: Inhibition of HSP90-mediated proliferation of human NCI-H526 cells at 0.3 to 0.5 uM after 72 to 96 hrs by sulforhodamine B assay; format: cell-based
[9] = biological target: Heat shock protein HSP 90-beta (Homo sapiens) (UniProt P08238); assay: Inhibition of HSP90-mediated proliferation of human NCI-N417 cells at 0.3 to 0.5 uM after 72 to 96 hrs by sulforhodamine B assay; format: cell-based; conditions: NCI-H417
[10] = biological target: Heat shock protein HSP 90-beta (Homo sapiens) (UniProt P08238); assay: Binding affinity to HSP90 in human SKBR3 cells after 24 hrs by fluorescence polarization assay; conditions: SK-BR-3
[11] = biological target: Heat shock protein HSP 90-beta (Homo sapiens) (UniProt P08238); assay: Inhibition of HSP90 in chemo-resistant human H69AR cells at 100 uM after 24 hrs by fluorescence polarization assay; format: cell-based
Outline: (§1)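 Competitive fluorescence polarization in lysates of H69AR, SKI-AC3 and WBA cells, prepared in HFB buffer pH 7.3 and normalized to Hsp90. Tracer was 3 nM Cy3B-geldanamycin, with incubation for 24 h at 4 °C. EC50 was defined as 50% tracer displacement.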

[12] = biological target: Heat shock protein HSP 90-beta (Homo sapiens) (UniProt P08238); assay: Inhibition of HSP90 in chemo-resistant human SKI-AC3 cells at 100 uM after 24 hrs by fluorescence polarization assay; format: cell-based; outline: as §1
[13] = biological target: Heat shock protein HSP 90-beta (Homo sapiens) (UniProt P08238); assay: Inhibition of HSP90 in chemo-resistant human WBA cells at 100 uM after 24 hrs by fluorescence polarization assay; format: cell-based; outline: as §1
[14] = biological target: Heat shock protein HSP 90-beta (Homo sapiens) (UniProt P08238); assay: Inhibition of HSP90-mediated antiapoptotic activity in human H69AR cells assessed as induction of cell growth arrest at 10 after 96 hrs by propidium iodide staining-based flow cytometry
[15] = biological target: Heat shock protein HSP 90-beta (Homo sapiens) (UniProt P08238); assay: Inhibition of HSP90-mediated antiapoptotic activity in human SKI-AC3 cells assessed as induction of cell growth arrest at 10 after 96 hrs by propidium iodide staining-based flow cytometry
[16] = biological target: Heat shock protein HSP 90-beta (Homo sapiens) (UniProt P08238); assay: Inhibition of HSP90-mediated antiapoptotic activity in human WBA cells assessed as induction of cell growth arrest at 10 after 96 hrs by propidium iodide staining-based flow cytometry
[17] = test system: NCI-H417; assay: Anticancer activity against human NCI-N417 cells xenografted in ip dosed athymic mouse assessed as tumor caspase-3 cleavage administered daily for 5 consecutive days measured after 12 hrs post last dose by immunohistochemistry; format: functional, organism-based
Outline: (§2)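 Nude athymic (nu/nu) mice carrying NCI-N417 xenografts (cells injected with Matrigel), treated once tumors were 7–9 mm in diameter. Dosing was five consecutive daily i.p. doses of 100 mg kg–1, and mice were killed 12 h after the last dose (n = 2). Tumors were analyzed by immunohistochemistry for cleaved caspase-3, Ki-67 and p-Akt, with vehicle-treated tumors as comparison.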

[18] = test system: NCI-H417; assay: Anticancer activity against human NCI-N417 cells xenografted in ip dosed athymic mouse assessed as decrease in tumor Akt activity administered daily for 5 consecutive days measured after 12 hrs post last dose by immunohistochemistry; format: functional, organism-based; outline: as §2
[19] = test system: NCI-H417; assay: Anticancer activity against human NCI-N417 cells xenografted in athymic mouse assessed as decrease in tumor Akt activity at 75 mg/kg, ip administered daily for 5 consecutive days measured after 6 hrs post last dose by immunohistochemistry; format: functional, organism-based; set-up: dose 75 mg/kg
[20] = test system: NCI-H417; assay: Anticancer activity against human NCI-N417 cells xenografted in athymic mouse assessed as tumor growth inhibition at nontoxic dose administered ip daily for 5 consecutive days measured on day 20 post tumor implantation; format: functional, organism-based
Outline: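 Nude athymic mice (n = 4) bearing NCI-N417 tumors of V = 50–90 mm3 were dosed i.p. and tumor growth was monitored. Results are given as mean ± s.d.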

[21] = Drug level in tumor of human NCI-N417 cell-xenograft athymic mouse model at 75 mg/kg, ip administered as single dose after 3 hrs by HPLC/MS/MS analysis; format: ADME, organism-based, Neoplasm; set-up: dose 75 mg/kg, route intraperitoneal; conditions: in vivo
Outline: (§3)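 Nude mice bearing NCI-N417 xenografts received a single i.p. dose of 75 mg kg–1. Animals (n = 3) were killed at set times from 3 to 36 h. Tumors and brains were harvested and halved, and tumor drug content was quantified by HPLC/MS/MS.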

[22] = Drug level in tumor of human NCI-N417 cell-xenograft athymic mouse model at 75 mg/kg, ip administered as single dose after 6 hrs by HPLC/MS/MS analysis; format: ADME, organism-based, Neoplasm; set-up: dose 75 mg/kg, route intraperitoneal; conditions: in vivo; outline: as §3
[23] = Drug level in tumor of human NCI-N417 cell-xenograft athymic mouse model at 75 mg/kg, ip administered as single dose after 8 hrs by HPLC/MS/MS analysis; format: ADME, organism-based, Neoplasm; set-up: dose 75 mg/kg, route intraperitoneal; conditions: in vivo; outline: as §3
[24] = Drug level in tumor of human NCI-N417 cell-xenograft athymic mouse model at 75 mg/kg, ip administered as single dose after 12 hrs by HPLC/MS/MS analysis; format: ADME, organism-based, Neoplasm; set-up: dose 75 mg/kg, route intraperitoneal; conditions: in vivo; outline: as §3
[25] = Drug level in tumor of human NCI-N417 cell-xenograft athymic mouse model at 75 mg/kg, ip administered as single dose after 24 hrs by HPLC/MS/MS analysis; format: ADME, organism-based, Neoplasm; set-up: dose 75 mg/kg, route intraperitoneal; conditions: in vivo; outline: as §3
[26] = Drug level in tumor of human NCI-N417 cell-xenograft athymic mouse model at 75 mg/kg, ip administered as single dose after 36 hrs by HPLC/MS/MS analysis; format: ADME, organism-based, Neoplasm; set-up: dose 75 mg/kg, route intraperitoneal; conditions: in vivo; outline: as §3
[27] = biological target: Heat shock protein HSP 90-beta (Homo sapiens) (UniProt P08238); assay: Inhibition of HSP90-mediated proliferation of human SKBR3cells after 72 hrs by sulforhodamine B assay
[28] = biological target: Heat shock protein HSP 90-beta (Homo sapiens) (UniProt P08238); assay: Inhibition of HSP90-mediated proliferation of human NCI-H69 cells at 0.3 to 0.5 uM after 72 to 96 hrs by intracellular ATP level assay
[29] = biological target: Heat shock protein HSP 90-beta (Homo sapiens) (UniProt P08238); assay: Inhibition of HSP90-mediated proliferation of human NCI-H146 cells at 0.3 to 0.5 uM after 72 to 96 hrs by intracellular ATP level assay
[30] = biological target: Heat shock protein HSP 90-beta (Homo sapiens) (UniProt P08238); assay: Inhibition of HSP90-mediated proliferation of human NCI-H187 cells at 0.3 to 0.5 uM after 72 to 96 hrs by intracellular ATP level assay
[31] = biological target: Heat shock protein HSP 90-beta (Homo sapiens) (UniProt P08238); assay: Inhibition of HSP90-mediated proliferation of human NCI-H209 cells at 0.3 to 0.5 uM after 72 to 96 hrs by intracellular ATP level assay
[32] = biological target: Heat shock protein HSP 90-beta (Homo sapiens) (UniProt P08238); assay: Inhibition of HSP90-mediated proliferation of human NCI-H510 cells at 0.3 to 0.5 uM after 72 to 96 hrs by intracellular ATP level assay
[33] = test system: NCI-H417; assay: Anticancer activity against human NCI-N417 cells xenografted in athymic mouse assessed as decrease in tumor Akt activity at 75 mg/kg, ip administered as single dose measured after 36 hrs post dose by Western blot

Chain of Heat shock protein HSP 90-beta (Homo sapiens) (P08238 whole entry): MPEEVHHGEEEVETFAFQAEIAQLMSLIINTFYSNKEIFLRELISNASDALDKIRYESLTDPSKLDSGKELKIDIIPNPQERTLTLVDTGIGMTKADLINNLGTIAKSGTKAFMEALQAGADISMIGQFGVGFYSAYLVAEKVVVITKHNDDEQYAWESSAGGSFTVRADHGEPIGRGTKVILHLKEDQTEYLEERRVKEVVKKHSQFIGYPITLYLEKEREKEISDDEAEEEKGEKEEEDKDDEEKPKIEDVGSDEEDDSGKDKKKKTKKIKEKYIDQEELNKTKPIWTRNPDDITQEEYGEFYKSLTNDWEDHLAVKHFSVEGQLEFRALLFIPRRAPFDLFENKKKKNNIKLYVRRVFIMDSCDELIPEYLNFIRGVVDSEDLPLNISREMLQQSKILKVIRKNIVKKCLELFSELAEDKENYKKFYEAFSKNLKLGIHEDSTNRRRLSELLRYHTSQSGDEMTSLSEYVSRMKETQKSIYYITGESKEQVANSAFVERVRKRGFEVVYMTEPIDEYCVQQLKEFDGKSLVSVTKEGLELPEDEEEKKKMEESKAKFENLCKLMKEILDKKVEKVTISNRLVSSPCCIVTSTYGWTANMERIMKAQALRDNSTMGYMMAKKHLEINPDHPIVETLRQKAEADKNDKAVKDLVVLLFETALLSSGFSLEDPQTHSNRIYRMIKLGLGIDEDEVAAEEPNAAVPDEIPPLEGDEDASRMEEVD

CC(C)NCCCn1c(Sc2cc3c(cc2I)OCO3)nc2c(N)ncnc21 [PU-H71]
Activity [1]: Active | Activity [2]: Active | Activity [3]: Active | Activity [4]: Active | Activity [5]: Active | Activity [6]: Active | Activity [7]: Active | inhibition [8]: 50% | inhibition [9]: 50% | Activity [10]: Active | inhibition [11]: Active | inhibition [12]: Active | inhibition [13]: Active | Activity [14]: Active | Activity [15]: Active | Activity [16]: Active | Activity [17]: Dose-dependent effect | inhibition [18]: Dose-dependent effect | Activity [19]: Active | inhibition [20]: Active | Drug uptake [21]: Active | Drug uptake [22]: Active | Drug uptake [23]: Active | Drug uptake [24]: Active | Drug uptake [25]: Active | Drug uptake [26]: Active | inhibition [27]: Active | inhibition [28]: 50% | inhibition [29]: 50% | inhibition [30]: 50% | inhibition [31]: 50% | inhibition [32]: 50% | Activity [33]: Active
